Calls of active or inactive are those of the source. The rule behind the calls is not given here.
What was measured:
[1] = test system: HepG2; assay: Toxicity against human HepG2 cells assessed as effect on cell growth at 100 nM to 1 uM; assay type: cell-based; settings: hepg2, 0.1 µM
[2] = biological target: T1, Bile acid receptor (Homo sapiens) (UniProt Q96RI1); assay: Agonist activity at […] (unknown origin) expressed in human HepG2 cells co-expressing rat CYP7A1 gene promoter assessed as transrepression of CYP7A1 promoter driven luciferase activity at 10 uM relative to untreated control; assay type: cell-based
T1 sequence (whole entry): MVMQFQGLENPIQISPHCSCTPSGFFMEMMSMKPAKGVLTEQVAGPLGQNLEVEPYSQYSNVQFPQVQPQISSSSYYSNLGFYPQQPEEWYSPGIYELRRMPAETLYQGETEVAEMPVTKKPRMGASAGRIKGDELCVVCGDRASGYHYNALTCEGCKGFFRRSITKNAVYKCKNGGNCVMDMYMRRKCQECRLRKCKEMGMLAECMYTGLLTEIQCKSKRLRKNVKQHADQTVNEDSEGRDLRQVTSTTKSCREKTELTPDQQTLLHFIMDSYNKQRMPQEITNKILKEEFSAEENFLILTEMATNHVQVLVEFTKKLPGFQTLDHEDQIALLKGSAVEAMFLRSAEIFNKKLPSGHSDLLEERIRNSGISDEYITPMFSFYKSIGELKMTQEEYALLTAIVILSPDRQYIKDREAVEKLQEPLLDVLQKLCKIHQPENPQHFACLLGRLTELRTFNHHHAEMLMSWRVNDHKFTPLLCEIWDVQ
Summary of the method: (§1)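 Transient transfection of HepG2 cells (1 × 10^5/well; phenol red-free DMEM, 10% charcoal-stripped FBS, pen/strep) with pCMV-FXR (2 µg), rat CYP7A1 promoter reporter prCYP7A1-luc (6 µg) and pCMV-β-gal (1 µg). After 48 h exposure to 100 nM–10 µM, lysate luciferase was normalized to β-gal and expressed relative to DMSO (=1). 10 µM CDCA reference; at least three determinations.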

[3] = biological target: T1, Bile acid receptor (Homo sapiens); assay: Agonist activity at […] (unknown origin) expressed in human HepG2 cells co-expressing human PLTP gene promoter assessed as transactivation of PLTP promoter driven luciferase activity relative to untreated control; assay type: cell-based
[4] = biological target: T2, Peroxisome proliferator-activated receptor gamma (Homo sapiens) (UniProt P37231); assay: Agonist activity at PPARgamma (unknown origin) by receptor transactivation assay
T2 sequence (whole entry): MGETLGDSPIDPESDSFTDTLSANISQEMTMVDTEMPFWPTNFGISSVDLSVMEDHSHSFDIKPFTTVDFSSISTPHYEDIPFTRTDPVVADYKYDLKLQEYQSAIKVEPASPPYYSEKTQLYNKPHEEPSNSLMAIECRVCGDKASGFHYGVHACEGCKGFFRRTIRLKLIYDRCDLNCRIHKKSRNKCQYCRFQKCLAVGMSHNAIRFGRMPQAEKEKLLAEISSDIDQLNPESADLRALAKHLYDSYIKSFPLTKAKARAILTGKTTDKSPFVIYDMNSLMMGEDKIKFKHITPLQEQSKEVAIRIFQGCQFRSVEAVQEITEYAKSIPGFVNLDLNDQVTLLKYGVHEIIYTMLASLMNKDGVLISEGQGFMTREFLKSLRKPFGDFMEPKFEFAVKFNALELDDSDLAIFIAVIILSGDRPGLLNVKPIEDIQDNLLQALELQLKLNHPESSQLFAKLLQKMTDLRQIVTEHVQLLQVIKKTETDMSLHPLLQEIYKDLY

[5] = biological target: T1, Bile acid receptor (Homo sapiens); assay: Agonist activity at […] (unknown origin) expressed in human HepG2 cells co-expressing human SHP gene promoter assessed as transactivation of SHP promoter driven luciferase activity at 100 nM relative to untreated control; assay type: cell-based
[6] = biological target: T1, Bile acid receptor (Homo sapiens); assay: (§2) Agonist activity at GAL4 DNA binding domain tagged FXR ligand binding domain (unknown origin) expressed in human HepG2 cells assessed as receptor transactivation measured by relative luciferase activity at 100 nM by luciferase reporter gene based mammalian one-hybrid assay relative to untreated control; assay type: cell-based
Summary of the method: (§3)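 HepG2 cells seeded at 1 × 10^5 cells/well in phenol red-free DMEM with 10% charcoal-stripped FBS and penicillin/streptomycin. Next day transfected with pGAL4-FXR LBD (2 µg), pG5-luc (6 µg) and pCMV-β-gal normalizer (1 µg). Treated 48 h at 100 nM–10 µM, DMSO vehicle, 10 µM CDCA reference. Luciferase/β-gal ratio expressed relative to DMSO (=1); at least triplicate.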

[7] = biological target: T1, Bile acid receptor (Homo sapiens); assay: Agonist activity at […] (unknown origin) expressed in human HepG2 cells co-expressing rat CYP7A1 gene promoter assessed as transrepression of CYP7A1 promoter driven luciferase activity at 1 uM relative to untreated control; assay type: cell-based; summary of the method: as §1
[8] = biological target: T1, Bile acid receptor (Homo sapiens); assay: Agonist activity at […] (unknown origin) expressed in human HepG2 cells co-expressing rat CYP7A1 gene promoter assessed as transrepression of CYP7A1 promoter driven luciferase activity at 100 nM relative to untreated control; assay type: cell-based; summary of the method: as §1
[9] = biological target: T1, Bile acid receptor (Homo sapiens); assay: Agonist activity at […] (unknown origin) expressed in human HepG2 cells co-expressing rat CYP7A1 gene promoter assessed as transrepression of CYP7A1 promoter driven luciferase activity relative to untreated control; assay type: cell-based; summary of the method: as §1
[10] = biological target: T1, Bile acid receptor (Homo sapiens); assay: Agonist activity at […] (unknown origin) expressed in human HepG2 cells co-expressing human PLTP gene promoter assessed as transactivation of PLTP promoter driven luciferase activity at 100 nM relative to untreated control; assay type: cell-based
Summary of the method: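 HepG2 cells (1 × 10^5 cells/well, phenol red-free DMEM, 10% charcoal-stripped FBS, pen/strep) transfected the next day with wild-type FXR plasmid pCMV-FXR (2 µg), pPLTP-Luc reporter (6 µg) and pCMV-β-gal (1 µg). Dosed 48 h at 100 nM–10 µM. Luciferase normalized to β-gal, expressed relative to DMSO (=1), 10 µM CDCA reference; mean ± SD of ≥3 determinations.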

[11] = biological target: T1, Bile acid receptor (Homo sapiens); assay: as §2, with “1 uM” for “100 nM”; assay type: cell-based; summary of the method: as §3
[12] = biological target: T1, Bile acid receptor (Homo sapiens); assay: Agonist activity at […] (unknown origin) expressed in human HepG2 cells co-expressing human SHP gene promoter assessed as transactivation of SHP promoter driven luciferase activity at 1 uM relative to untreated control; assay type: cell-based
[13] = biological target: T1, Bile acid receptor (Homo sapiens); assay: Agonist activity at […] (unknown origin) expressed in human HepG2 cells co-expressing human SHP gene promoter assessed as transactivation of SHP promoter driven luciferase activity at 100 nM to 10 uM relative to untreated control; assay type: cell-based

CO[C@H]1CC2=C(C(=O)C[C@@H](c3ccccc3)O2)[C@H]2CC(=O)O[C@@H]12 [7-O-METHYLCRYPTOCHINONE A]
Activity [1]: Non-toxic | inhibition [2]: 60% | Activity [3]: Dose-dependent effect | Activity [4]: inactive | Activity [5]: Active | Activity [6]: inactive | Activity [7]: inactive | Activity [8]: inactive | Activity [9]: Dose-dependent effect | Activity [10]: inactive | fold change (FC) [11]: 1.5 | fold change (FC) [12]: 3

CO[C@H]1CC2=C(C(=O)C[C@@H](c3ccccc3)O2)[C@@H]2CC(=O)O[C@H]12 [7-O-METHYLCRYPTOCHINONE B]
Activity [1]: Non-toxic | inhibition [2]: 60% | Activity [3]: Dose-dependent effect | Activity [4]: inactive | Activity [5]: Active | Activity [6]: inactive | Activity [7]: inactive | Activity [8]: inactive | Activity [9]: Dose-dependent effect | Activity [10]: inactive | fold change (FC) [11]: 1.5 | fold change (FC) [12]: 3

O=C1C[C@@H]2C3=C(C[C@H](O)[C@@H]2O1)O[C@H](c1ccccc1)CC3=O [CRYPTOCHINONE A]
Activity [1]: Non-toxic | Activity [13]: Active | inhibition [2]: 60% | Activity [3]: Dose-dependent effect | Activity [4]: inactive | Activity [6]: inactive | Activity [7]: Active | Activity [8]: inactive | Activity [9]: Dose-dependent effect | Activity [10]: inactive | fold change (FC) [11]: 1.5

O=C1C[C@H]2C3=C(C[C@H](O)[C@H]2O1)O[C@H](c1ccccc1)CC3=O [CRYPTOCHINONE B]
Activity [1]: Non-toxic | Activity [13]: Active | inhibition [2]: 60% | Activity [3]: Dose-dependent effect | Activity [4]: inactive | Activity [6]: inactive | Activity [7]: Active | Activity [8]: inactive | Activity [9]: Dose-dependent effect | Activity [10]: inactive | fold change (FC) [11]: 1.5
